Compound activity (PubChem BioAssay)
Rows were chosen to be rich in hits. Some 4.3% of all compounds tested hit in one or more screens of this group.
FLuc inh counter: firefly luciferase enzyme inhibitors, primary screen, artefact control for luciferase-based inhibitor screens, biochemical, luminescence, ATPLite; Luciferin 4-monooxygenase (Photinus pyralis), P08659; 10 min; inhibition, % at 10 µM; hit rate 1.5% among 200,000;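 active = inhibition above about 50% when tested at 10 µM, limit read from the data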
Target sequence (P08659 whole entry, looked up): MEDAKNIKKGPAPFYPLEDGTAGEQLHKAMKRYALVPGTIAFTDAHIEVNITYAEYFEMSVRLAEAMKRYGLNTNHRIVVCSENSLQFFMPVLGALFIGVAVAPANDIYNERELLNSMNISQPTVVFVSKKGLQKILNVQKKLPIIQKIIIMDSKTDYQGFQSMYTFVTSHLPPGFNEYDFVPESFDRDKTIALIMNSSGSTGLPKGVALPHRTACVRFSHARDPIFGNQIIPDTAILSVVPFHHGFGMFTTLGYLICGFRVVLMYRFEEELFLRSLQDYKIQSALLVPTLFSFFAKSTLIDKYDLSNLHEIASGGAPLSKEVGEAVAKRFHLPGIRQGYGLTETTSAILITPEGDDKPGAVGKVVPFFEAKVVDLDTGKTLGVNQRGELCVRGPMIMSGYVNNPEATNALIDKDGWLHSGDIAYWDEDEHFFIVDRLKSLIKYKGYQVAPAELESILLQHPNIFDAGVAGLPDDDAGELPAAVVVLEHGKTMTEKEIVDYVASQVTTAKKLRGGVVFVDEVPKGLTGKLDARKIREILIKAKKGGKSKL
STAT1 activator: STAT1 signaling activators, primary screen, cell-based, HTS, luciferase reporter | NIH 3T3 STAT1-luciferase reporter, IFN-gamma, luminescence; 100% = IFN-gamma alone, no compound | activation (% of control), % at 5.5 µM | hit rate 2.6% among 200,000;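 active = activation above the screen-wide mean activation plus 3 SD, cut at about 130% in these data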;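 note: raw ratio to IFN-gamma control signal so 100% means no change and 0% no light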
APP 5'UTR act: activators of APP 5'UTR luciferase reporter, primary screen, SH-SY5Y cells; SH-SY5Y APP 5'UTR luciferase reporter, luminescence; zero percent = DMSO vehicle wells; hit rate 1% among 190,000; activation, % at 2 µM;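 active = activation above a set limit, based on mean plus 3 SD of controls, cut at about 140% in these data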
NF-kB neuron act: activators of NF-kB expression in neurons, primary screen, cell-based, HTS. human neuronal cells, NF-kB reporter expression; active compounds read high. fold change at 12.5 µM. hit rate 1.6% among 190,000. AID 1239, 2008; in the data active = fold change above about 3.3
sdo1 growth: growth rescue of sdo1-depleted yeast, primary screen, S. cerevisiae, bone marrow failure model. z-score at 10 µM. S. cerevisiae sdo1-depleted JHY4D growth rescue, OD600 30 h; active compounds read high; pdr5 snq2 efflux-pump mutant strain. AID 817, 2007. hit rate 0.21% among 140,000;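 active = z-score above 3 at both the 24 hr and the 30 hr optical density reads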;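 note: z-score against mean and SD of all compound wells on the same plate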
FLuc stim CS: FLuc activators, initial screening, artefact control for FLuc-dependent activation tests, biochemical, ATPlite luminescence | activation factor at 10 µM | 200,000 tested, under 10 active | AID 1027, 2008 | ATPlite luciferase biochemical, 10 min; 0 = ATP-free wells, 1 = DMSO control | Luciferin 4-monooxygenase (Photinus pyralis), P08659;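 active = luciferase activation factor, scaled between plate controls, of at least 2 with compound at 10 µM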
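assay system = Luciferase/luciferin detection reagent, cell-free biochemical luciferase assay | also added = ATP substrate | times = 10 min post-reagent at room temperature | measured by = luminescence from luciferase reaction | measure = luciferase activation, seen as luminescence increase over controls | benchmarks = low control with PBS replacing ATP, high control enzyme plus ATP without compound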
* = called active by the depositor; x = no result given.

SMILES	FLuc inh counter	STAT1 activator	APP 5'UTR act	NF-kB neuron act	sdo1 growth	FLuc stim CS
CCc1cccc2c(C(=O)COC(=O)c3ccccc3)c[nH]c12	1	143*	38	3.2	-1.2	1
CN1CCN(NC(=S)Nc2ccc(Oc3ccccc3)cc2)CC1	-9	95	-10	0.96	x	1.1
CC(NC(=O)CCN1N=C(c2ccccc2)CCC1=O)c1ccc2c(c1)OCCO2 (stereo unspecified)	-2	97	0	1.1	x	1
c1ccc(-n2cnc3cc(NCc4ccccn4)ccc32)cc1	15	131*	86	2.1	-0.55	0.9
COC(=O)c1ccc(COc2ccccc2/C=N/NC(=O)c2cccnc2)cc1	15	110	2	1.1	x	0.8
Cc1cc(=O)oc(C)c1C(=O)NCc1cccnc1	-2	101	-9	1	0.53	1
CSc1ccc(/C=N/n2c(C)cc(C)cc2=O)cc1	24	130*	19	2.4	0.15	0.8
CC(C)C(=O)O/N=C(\N)c1ccccn1	-6	96	13	0.83	0.77	1.1
COCc1nnc(NC(=O)c2ccc(OC)cc2OC)s1	56*	116	101	4.4*	x	0.4
COc1cc(SC)ccc1C(=O)Nc1nccs1	92*	70	190*	1	x	0.1
CCN(CC)S(=O)(=O)c1ccc(NC(=O)Cn2c(=O)sc3ccccc32)cc1	3	88	3	0.71	0.56	1
COc1ccc(-c2nnc(NC(=O)C(C)C)s2)c(OC)c1	20	133*	17	1.4	-1.9	0.8
CCCOC1CCCN(C(=O)CCc2nnc(Cc3cccc(C)c3)o2)C1 (stereo unspecified)	-7	143*	13	2.1	x	1.1
COc1cc(C=O)ccc1OCCCOc1ccccc1C(=O)O	-1	148*	127	1.5	1.4	1
CCOC(=O)c1cc(-c2ccc(OC)cc2)nn1-c1ccc(C(=O)O)cc1	-2	97	-13	1	x	1
Cc1ccc(S(=O)(=O)NCC(=O)N(CC(=O)NC2CCCCC2)CC2CCCO2)cc1 (stereo unspecified)	-7	99	-8	1.3	0.77	1.1
O=C(O)c1cccc(-c2nnn(Cc3ccccc3Cl)n2)c1	14	67	21	4.2*	0.64	0.9
Nc1ccc(C(=O)OCc2nc3c(ccc4ccccc43)[nH]2)cc1	-2	151*	92	2.4	-1.5	1
Cn1ccnc1SCC(=O)Nc1nc2ccccc2s1	1	134*	27	0.88	x	1
COc1ccc(CCNCc2ccc(OCc3ccc(Cl)nc3)c(OC)c2)cc1OC	-1	95	-7	0.73	1.1	1
Cc1ccc(C(=O)OCC(=O)c2ccc(Cl)s2)s1	41	131*	-2	2.1	-0.42	0.6
COc1ccc(/C=C/C(=O)NCCSCc2ccco2)cc1	17	101	-10	1.6	-1.3	0.8
Cc1noc(/C=C/Nc2ccc(F)cc2F)c1[N+](=O)[O-]	1	147*	173*	6.9*	x	1
COc1ccc2c(c1)OC/C(=C/c1cccs1)C2=O	87*	147*	131	6.9*	-0.93	0.1
COC(=O)c1ccc(COC(=O)c2ccc(CO)cc2)o1	-2	104	-9	1.2	0.48	1
SMILES	FLuc inh counter	STAT1 activator	APP 5'UTR act	NF-kB neuron act	sdo1 growth	FLuc stim CS
Cc1ccc(C(=O)Nc2nc(C)c(C)s2)o1	40	132*	132	4*	0.38	0.6
COc1ccc(C(=O)Nc2cc(OC)c(Cl)cc2OC)cc1	11	105	13	1.5	x	0.9
COc1ccc([N+](=O)[O-])cc1N(CC(=O)N1CCOCC1)S(C)(=O)=O	4	110	-5	0.93	x	1
CC(C)(C)NC(=O)CSc1nc(-c2ccc(F)cc2)cs1	55*	141*	77	4.7*	x	0.4
COc1cccc(OC)c1C(=O)Nc1nc2ccc([N+](=O)[O-])cc2s1	-4	93	-15	x	x	1
CCCC(=O)NNC(=O)c1ccoc1C	-8	96	-13	1.2	1.1	1.1
O=C(N/N=C/c1cn(-c2ccccc2)nc1-c1cc2ccccc2o1)c1ccccc1Br	6	120	188*	1.9	-1.6	0.9
Cc1ccn2cc(-c3cc4ccccc4oc3=O)nc2c1	42	74	116	5.4*	x	0.6
CN(C)CCN(Cc1cc2cc3c(cc2[nH]c1=O)OCO3)C(=S)NCC1CCCO1 (stereo unspecified)	-1	104	-5	1.1	x	1
COc1ccc(/C=N/Nc2nc3ccccc3o2)cc1O	66*	118	137*	8.6*	0.37	0.3
COCCCNc1ncnc2nc[nH]c12	-7	99	2	1	0.63	1.1
Cc1c(NS(=O)(=O)c2ccc(Cl)c(C(=O)OCC(=O)NCc3ccco3)c2)c(=O)n(-c2ccccc2)n1C	-6	101	-3	1.1	x	1.1
O=c1[nH]c2ccccc2nc1/C=C(\O)C1CC1	0	98	2	1.6	1.4	1
CCN(CC)c1ccc(CN2CCC(C(=O)NCc3ccc(C)cc3)CC2)cc1	-1	87	10	0.61	x	1
Cc1nnc(SCC(=O)NNC(=O)CC#N)[nH]c1=O	1	97	0	0.96	1.1	1
COc1ccccc1Oc1ncnc2c1oc1ccccc12	0	107	-16	1.1	x	1
CC1(C)OC(=O)N(Cc2ccco2)C1(C)O (stereo unspecified)	-5	101	4	0.98	0.89	1
c1ccc(OCc2nc(-c3ccncc3)no2)cc1	5	123	24	1.2	x	0.9
Cc1cc(/C=N/NC(=O)c2ccccc2F)c(C)n1-c1ccccc1	75*	131*	96	3.1	x	0.2
Cc1c(C(=O)NN2CCOCC2)oc2c1ccc1ccccc12	-7	103	-7	0.99	x	1.1
COc1ccc(S(=O)(=O)N2CCC(O)(c3cccnc3)CC2)cc1OC	-4	102	16	1.1	x	1
CNS(=O)(=O)c1cccc(C(=O)OCc2csc(-c3ccccc3)n2)c1	1	112	17	1.1	-1.1	1
COc1cc(OC)nc(NC(=O)NS(=O)(=O)c2ccc(F)cc2)n1	-6	104	-25	x	x	1.1
CC(C)(C)c1ccc(C(=O)NCC(=O)OCC(=O)Nc2ccc3c(c2)OCCO3)cc1	38	108	-11	1.2	0.55	0.6
Clc1ccc(OCc2cn3ccccc3n2)c2ncccc12	22	145*	83	3	x	0.8
CCOc1ccc(-c2ccc(SCC(=O)Nc3nnc(CC)s3)nn2)cc1	65*	113	115	2.8	x	0.3
